Consider 7 compounds from PubChem BioAssay.

Test [1] can be described thus: inhibitors of TNFa-induced NFkB p65 translocation, primary screen, imaging, HUVEC, MLSMR starter and 10KST1 sets (AID 438;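 active means inhibition above 20% together with a positive visual image hit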;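 further: compound added about 3h40 before a 20 min TNFalpha stimulation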;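 on inhibition: signal is the nuclear over cytoplasmic p65 intensity ratio per well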). Conditions: HUVEC TNFa-induced p65 nuclear translocation; cell count: measured here: nuclei count (cytotoxicity indicator), at 2.08 µM; inhibition: at 2 µM, stronger effect = higher value, 0% TNFa-plus-vehicle, 100% no-TNFa wells.
Test [2] in a line: endothelial E-selectin expression blockers – imaging, HUVEC, immunofluorescence, MLSMR starter and 10KST1 sets, primary screen (AID 487;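 active means visually confirmed hit in the image check and inhibition above 20%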;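 on inhibition: signal is fraction of cell area covered by stained E-selectin grains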;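 on nuclei count: 100% = median nuclei count of all wells on the same plate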). The note with it: HUVEC TNFalpha-induced E-selectin immunofluorescence imaging, at 2 µM; inhibition: stronger effect = higher value; nuclei count: measured here: cell number, toxicity.
Test [3] in a line: Primary imaging screen for DUSP6 inhibitors that restore phospho-Erk in transfected HeLa cells, chemical complementation (AID 609).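 On inhibition: phospho-Erk level distribution per well compared with pooled transfected vehicle control wells.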 The note with it: HeLa MKP-3 transfected, phospho-Erk imaging KS statistic, at 10 µM, cells stimulated with TPA for 15 min.
The target in test [4] is Dual specificity protein phosphatase 6 (Homo sapiens) (UniProt Q16828). Described as above. Conditions: HeLa MKP-3 transfected, phospho-Erk imaging KS statistic; at 10 µM; stronger effect = higher value; cells stimulated with TPA for 15 min.
The target in test [5] is Voltage-gated potassium channel subunit beta-2 (Rattus norvegicus) (UniProt P62483). As to the kind of experiment: inhibitors of rat Kvbeta2 reductase activity – biochemical, NADPH fluorescence, primary screen (AID 622;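 active means fluorescence slope higher than the sample average by over 3 SD, cut at about -0.22 in these data, passing the limit was not always enough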;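 further: slope of raw intensity against log time taken from 70 to 1610 s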). The note with it: recombinant KvBeta, 4-cyanobenzaldehyde reduction, at 10 µM, stronger effect = higher value.
Test [6] has the same target. In words: enhancers of rat Kvbeta2 NADPH turnover – biochemical, NADPH fluorescence, primary screen (AID 623;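 active means NADPH fluorescence slope more negative than the mean of all samples by about 3 SD, 99.7% confidence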;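 further: fluorescence intensity change per second fitted from 20 to 320 s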). The note with it: Recombinant KvBeta, NADPH fluorescence decrease slope, 10 min; at 10 µM; stronger effect = lower value.
Test [7] concerns the target Alpha-2C adrenergic receptor (Homo sapiens) (UniProt P18825). In words: compounds altering alpha2C-coupled GIRK flux – cell-based, HEK293 alpha2C/GIRK1/2, thallium flux, primary screen (AID 624;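 active means fluorescence slope after compound addition differing from the mean of all screened samples at 99.7% confidence, in either direction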;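 further: slope of fluorescence ratio to pre-addition baseline per second over 15 to 24 s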). The note with it: thallium flux BTC fluorescence, at 10 µM, actives lie on both sides.
The nature of test [8]: inhibitors of larval lipid processing in zebrafish, primary screen, whole organism, PED6 fluorescence, gall bladder and intestine (AID 686;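 active means a full or partial loss of lipid-probe fluorescence in the fish gall bladder, intestine or both, judged by eye; inactive means no fluorescence loss, or compound toxic to the fish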;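 further: larvae 5 to 7 days old with five fish per well; signal comes from phospholipase A2 cleavage of quenched PED6 carried via bile; overnight exposure to compound and PED6 before scoring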). Conditions: Zebrafish larvae PED6 lipid processing, fluorescence scoring; screened at 20 µM (by protocol). The gist of the method:
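System: live zebrafish larvae aged 5-7 days, whole organism; measure: graded gall bladder and intestinal fluorescence inhibition per well; incubation: overnight exposure; reagent: ingested quenched lipid PED6 at 100 nM; signal: By-eye fluorescence microscopy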

Test [9] is described as follows: loss of swimming-algae plug formation – whole organism, Chlamydomonas reinhardtii, WT vs cilia-less mutant, absorbance, 96-well, primary screen (AID 463189;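 active means inhibition at or above 50% relative to wild type and mutant plate controls; inactive means inhibition below 50%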;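 further: 0% = wild type cc124 cells in DMSO and 100% = ciliumless bld1 mutant cells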). Conditions: Chlamydomonas reinhardtii gravitaxis, OD600 absorbance, 2 days; at 10 µM; stronger effect = higher value.
Where [10] appears, read: measured here: cell density z-score.
The mark [11] stands for this setting: measured here: nuclear c-Myc green intensity z-score.
Where [12] appears, read: measured here: nuclear pErk red intensity z-score, stronger effect = higher value.

Each structure is given as a SMILES string. Activity calls are given as the source filed them.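 How the source made its calls, unless noted: active means compounds giving at least 50% inhibition in the cell-based MKP-3 phosphatase rescue imaging test; inactive means the rest.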

Sequence of Alpha-2C adrenergic receptor (Homo sapiens) (P18825 whole entry, looked up): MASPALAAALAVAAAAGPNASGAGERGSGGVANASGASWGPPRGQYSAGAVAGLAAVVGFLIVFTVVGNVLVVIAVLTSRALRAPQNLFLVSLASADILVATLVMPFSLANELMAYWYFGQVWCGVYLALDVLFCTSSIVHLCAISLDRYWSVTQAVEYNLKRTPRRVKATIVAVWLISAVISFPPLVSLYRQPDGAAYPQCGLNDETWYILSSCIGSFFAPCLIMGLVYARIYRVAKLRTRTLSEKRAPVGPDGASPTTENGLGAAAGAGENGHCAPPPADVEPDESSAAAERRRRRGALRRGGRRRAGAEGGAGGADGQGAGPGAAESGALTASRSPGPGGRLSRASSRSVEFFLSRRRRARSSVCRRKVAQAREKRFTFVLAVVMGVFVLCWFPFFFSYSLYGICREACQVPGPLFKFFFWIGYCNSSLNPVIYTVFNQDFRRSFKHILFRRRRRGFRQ
Sequence of Dual specificity protein phosphatase 6 (Homo sapiens) (Q16828 whole entry, looked up): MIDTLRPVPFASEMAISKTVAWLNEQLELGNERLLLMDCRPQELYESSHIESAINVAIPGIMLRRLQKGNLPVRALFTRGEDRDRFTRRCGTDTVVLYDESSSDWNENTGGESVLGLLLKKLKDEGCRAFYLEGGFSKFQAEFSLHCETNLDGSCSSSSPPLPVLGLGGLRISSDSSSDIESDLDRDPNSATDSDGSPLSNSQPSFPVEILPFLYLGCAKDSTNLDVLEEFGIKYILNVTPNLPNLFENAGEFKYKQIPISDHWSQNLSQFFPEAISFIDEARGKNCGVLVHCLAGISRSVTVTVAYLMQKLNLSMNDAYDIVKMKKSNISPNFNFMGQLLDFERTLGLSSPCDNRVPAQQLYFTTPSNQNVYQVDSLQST
Sequence of Voltage-gated potassium channel subunit beta-2 (Rattus norvegicus) (P62483 whole entry, looked up): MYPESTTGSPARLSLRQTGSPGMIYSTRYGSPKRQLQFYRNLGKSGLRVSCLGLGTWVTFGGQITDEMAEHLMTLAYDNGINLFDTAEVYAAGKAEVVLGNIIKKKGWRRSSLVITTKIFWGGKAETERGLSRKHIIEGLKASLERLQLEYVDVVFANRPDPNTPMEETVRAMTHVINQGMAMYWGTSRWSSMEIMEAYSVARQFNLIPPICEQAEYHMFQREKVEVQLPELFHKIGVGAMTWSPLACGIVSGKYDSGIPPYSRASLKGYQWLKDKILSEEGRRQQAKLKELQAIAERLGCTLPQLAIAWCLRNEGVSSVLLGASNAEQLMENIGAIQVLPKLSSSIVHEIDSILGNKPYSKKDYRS

Turning to `CC(=O)c1cc(C#N)c(SCC(=O)C(C)(C)C)nc1C`, the cell count in test [1] came out at 620. The inhibition in test [1] is -22.5% (inactive); in test [2] it was 43.4% (inactive); in test [4] it was -3.95% (inactive); in [9], 42.5% (inactive). In addition, the nuclei count in [2] was determined as 103%. Further, the figures for the z-score in [3] (setting [10]), in [3] (setting [11]) and in test [3] (setting [12]) were -0.699, -0.489 and -0.711, respectively. Also, in test [5], the fluorescence slope is -0.462 (inactive). In addition, the NADPH fluorescence slope in test [6] was -1.9e-05 (inactive). For the same compound, the slope in [7] is 0.00715 (inactive). In [8], the compound was called inactive.

Consider `CCCCCCn1cc(C(=O)O)c(=O)c2ccccc21`, for which the cell count in test [1] amounted to 426. In addition, the inhibition in [1] is -5.3% (inactive); in test [2] it was -95% (inactive); in test [4], -7.28% (inactive); in test [9], -8.24% (inactive). This compound also yielded a nuclei count in test [2] of 158%. The z-score is -1.56 in test [3] (setting [10]), 1.61 in test [3] (setting [11]) and 1.42 in test [3] (setting [12]). Further, the fluorescence slope in test [5] was -0.402 (inactive). Moreover, the NADPH fluorescence slope in test [6] was -1.4e-06 (inactive). In addition, the slope in test [7] is 0.00525 (inactive). Also, the call in test [8] was inactive.

Take `Oc1ccc(Br)cc1CNn1cnnc1`: the cell count in test [1] was found to be 501. In addition, the inhibition in test [1] is -5.8% (inactive); in test [2] it was -3.9% (inactive); in test [4], -1.75% (inactive); in test [9], 16.1% (inactive). The same compound registered a nuclei count in test [2] of 122%. Also, the z-score in test [3] (setting [10]) was -0.232; in test [3] (setting [11]) it was 1.89; in test [3] (setting [12]), 1.27. In test [5], the fluorescence slope is -0.454 (inactive). In test [6], the NADPH fluorescence slope is -2.5e-06 (inactive). Further, the slope in test [7] was 0.0058 (inactive). Moreover, in test [8], the compound was classed as inactive.

Turning to `CCCCOC(=O)CSC1=C(C#N)C(c2ccccc2OC)C(C#N)C(=O)N1` (stereo unspecified), the cell count in test [1] is 504. Further, the inhibition is -3% (inactive) in [1], -46% (inactive) in test [2], 9.39% (inactive) in test [4] and -21.1% (inactive) in [9]. For the same compound, in [2], the nuclei count came out at 116%. The z-score is -0.706 in test [3] (setting [10]), 0.338 in test [3] (setting [11]) and 1.09 in test [3] (setting [12]). Further, the fluorescence slope in test [5] was -0.481 (inactive). In [6], the NADPH fluorescence slope was -0.000165 (inactive). Moreover, the slope in [7] is 0.00464 (inactive). In addition, in [8], the call was inactive.

As to `COC(=O)c1ccc(-c2sc3nc(N4CCOCC4)c4c(c3c2N)CC(C)(C)OC4)o1`, the cell count in [1] amounted to 595. In addition, the inhibition in test [1] is -19.5% (inactive); in [2] it was -62.4% (inactive); in test [4] it was -0.624% (inactive); in test [9], -4.84% (inactive). The compound also returned a nuclei count in test [2] of 153%. Besides, the z-score in test [3] (setting [10]) is -1.25; in test [3] (setting [11]), 1.71; in test [3] (setting [12]), 2.19. In addition, the fluorescence slope in test [5] was -0.16 (inactive). For the same compound, the NADPH fluorescence slope in test [6] was -2.4e-05 (inactive). In addition, in [7], the slope was 0.00678 (inactive). The compound was called inactive in test [8].

As to `COc1cccc(-c2nnc3sc(-c4ccc(Cl)cc4)nn23)c1`, the cell count in test [1] came to 588. Also, the inhibition in test [1] was 3.2% (inactive); in [2], 19.9% (inactive); in test [4], -4.27% (inactive); in [9] it was 5.02% (inactive). Moreover, in [2], the nuclei count stood at 102%. The z-score in test [3] (setting [10]) was 0.426; in test [3] (setting [11]) it was -0.269; in test [3] (setting [12]), 0.00297. Further, the fluorescence slope in test [5] is -0.385 (inactive). In addition, the NADPH fluorescence slope in test [6] is -1.5e-05 (inactive). In test [7], the slope was 0.00661 (inactive). The outcome in [8] was inactive.

With `Clc1ccc(-c2nn3c(-c4cccc(Cl)c4)nnc3s2)cc1`, in test [1], the cell count is 603. For the same compound, the inhibition in test [1] was -0.1% (inactive); in test [2] it was -90.1% (inactive); in test [4], -2.47% (inactive); in [9], 33% (inactive). In [2], this compound registered a nuclei count of 150%. Besides, the z-score in test [3] (setting [10]) is -0.779; in test [3] (setting [11]) it was 0.764; in test [3] (setting [12]), -0.704. In addition, the fluorescence slope in [5] was -0.42 (inactive). Besides, the NADPH fluorescence slope in [6] is -9.2e-05 (inactive). The slope in [7] is 0.00631 (inactive). Further, the result in [8] was inactive.
